Dynein transport: inhibitors of GR-EGFP nuclear translocation, primary screen, dynein cargo transport inhibitor project, imaging, high-content, 3617.4 mouse cells. z-score, hits read low. test concentration mostly 20 µM; stimulated with dexamethasone, 1 µM; hits give low values. 220,000 tested, 0.47% active;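 active = plate z-score of nuclear minus cytoplasmic receptor signal below a set negative limit, without overly bright fluorescence or cell loss, cut at about -3.5 in these data, passing the limit was not always enough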;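 note: z-score of nuclear minus cytoplasmic ring GR-EGFP intensity difference per well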
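Medium: Induction medium lacking tetracycline, stripped serum | Probe or stimulus: 1.0 µM final dexamethasone stimulus | Schedule: 48 h induction, then 1 h compound, then 30 min agonist, 37 °C | Signal: Automated 10x imaging of fixed Hoechst-stained cells | Evaluation: Per-cell GR-EGFP intensity, nucleus versus surrounding cytoplasmic ring, well-averaged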
UPR CHOP act: activators of apoptotic CHOP UPR arm, primary screen, cell-based, CHO-CHOP luciferase reporter, luminescence, uHTS; UPR activation; percent of tunicamycin response over DMSO baseline; activation, % at 10 µM; 330,000 tested, 0.34% active;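 active = at 10 µM dose, activation of 40% or more, normalized to positive control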;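 note: 100% = tunicamycin at 10 µg/mL and 0% = DMSO alone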
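Assay system: CHO cells with stable CHOP pathway luciferase reporter; Buffer or medium: F12 plus 10% serum; Times: 16-18 h cell attachment, then 6 h compound exposure, 37 °C; Signal: luciferase luminescence; Read-out basis: percent activation relative to tunicamycin control; Control set: tunicamycin high control, DMSO low control.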
UPR XBP1 act: activators of adaptive XBP1 UPR arm, primary screen, cell-based, CHO-XBP1 luciferase reporter, luminescence, uHTS. activation, % at 20 µM. IRE1-XBP1 UPR activation; percent of tunicamycin response, DMSO as zero. 330,000 tested, 0.33% active. AID 463104, 2010;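 active = versus positive control, 20 µM dose yields 30% or more activation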;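 note: 100% = tunicamycin at 10 µg/mL and 0% = DMSO only wells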
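assay system = CHO-XBP1 luciferase reporter cells | amount = 1000 cells/well | buffer or medium = F12 plus 10% FBS | compound dosing = single point, 20 µM final compound, 1% DMSO | incubation = 16-18 h cell attachment at 37 °C, then 6 h compound exposure | detection = Steady-Glo luminescence read | controls = tunicamycin 10 µg/mL and vehicle-only wells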
Mdm2 ligase inh: MDM2-luciferase reporter signal enhancers, primary screen, MDM2 E3 ligase inhibitor project, cell-based, luminescence, 1536-well; E3 ubiquitin-protein ligase Mdm2 (Homo sapiens), Q00987; cell-based MDM2 ubiquitination luciferase reporter, 2 h; 0 = plate control, 100 = twice control, blank-subtracted; signal enhancement, % at 5 µM; 210,000 tested, 0.11% active; AID 1230, 2008;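 active = signal enhancement of 30% or more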;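 note: luminescence tracks abundance of the self-degrading MDM2-luciferase fusion protein; higher signal means inhibition of MDM2 E3 ligase activity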
Target sequence (Q00987 whole entry, looked up, the tested form may be a part): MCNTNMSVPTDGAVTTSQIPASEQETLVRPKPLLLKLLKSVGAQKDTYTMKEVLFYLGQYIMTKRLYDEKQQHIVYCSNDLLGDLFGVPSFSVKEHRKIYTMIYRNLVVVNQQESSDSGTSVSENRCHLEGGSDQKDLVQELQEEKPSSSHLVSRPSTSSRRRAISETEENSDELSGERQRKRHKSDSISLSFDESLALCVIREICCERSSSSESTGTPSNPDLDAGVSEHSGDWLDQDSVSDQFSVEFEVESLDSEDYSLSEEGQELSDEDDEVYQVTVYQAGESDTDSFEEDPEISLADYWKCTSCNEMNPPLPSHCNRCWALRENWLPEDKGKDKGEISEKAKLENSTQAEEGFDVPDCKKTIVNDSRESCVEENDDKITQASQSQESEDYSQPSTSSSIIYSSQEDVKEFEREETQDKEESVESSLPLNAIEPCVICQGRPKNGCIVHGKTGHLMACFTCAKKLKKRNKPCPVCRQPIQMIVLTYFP
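Assay system: stable mammalian line carrying autodegrading MDM2–luciferase fusion reporter; amount: 2000 cells seeded into each well; buffer or medium: DMEM; benchmarks: plate control and blank wells; signal: luciferase luminescence; timing: 2 h compound exposure at 37 °C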
Mdm2 MdmX PPI: inhibitors of human Mdm2-MdmX association, primary screen, cell-based, luminescence, split luciferase, SaOS-2, uHTS; inhibition, % at 8 µM; 330,000 tested, 3% active; Protein Mdm4 (Homo sapiens) + E3 ubiquitin-protein ligase Mdm2 (Homo sapiens), …; SaOS-2 split-luciferase Mdm2/MdmX complementation;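 active = inhibition of at least 50% at 8 µM in the primary screen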
B2AR ag: beta2AR agonists driving receptor internalization, primary screen, cell-based, FAP fluorogen, flow cytometry | response, % (no concentration beside the values) | Am2.2-beta2AR cells | Beta-2 adrenergic receptor (Homo sapiens), P07550 | 340,000 tested, 0.43% active;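 active = response above a set limit, near 3 SD of response in nonfluorescent compounds, cut at about 42% in these data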
Mdm2 MdmX conf: Mdm2-MdmX complex disruptors, retested hits, confirmation, luminescence, single concentration | shares compounds with Mdm2 MdmX PPI | Mdm2-MdmX binding, luminescent assay | inhibition, % at 8 µM | 10,000 tested, 55% active | AID 489028, 2010; in the data active = inhibition above about 40%
Full FLuc ctr: full-length luciferase signal inhibition, confirmation, counter-screen for Mdm2/MdmX interaction inhibitor project, cell-based, single concentration, SaOS-2. shares compounds with Mdm2 MdmX PPI. SaOS-2 full-length luciferase counterscreen, luminescence. inhibition, % at 8 µM. 6,200 tested, 77% active. AID 504607, 2011;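 active = mean inhibition at 8 µM reaching about 37%, which flags the compound as non-specific, limit read from the data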;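 note: p53-null SaOS-2 cells with luciferase driven by a doxycycline-inducible promoter; compound on cells about two nights before reading with doxycycline added after day one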
Numbers without * were called inactive; · = not tested or not shown. Only some compounds are listed: those with a hit (about 3.7% of all), similar ones and a draw of the others.

SMILES | Dynein transport | UPR CHOP act | UPR XBP1 act | Mdm2 ligase inh | Mdm2 MdmX PPI | B2AR ag | Mdm2 MdmX conf | Full FLuc ctr
Cc1ccc(-c2nc(C3CCN(S(=O)(=O)c4ccc(C(F)(F)F)cc4)CC3)no2)cc1 | 0.0996 | 0.4 | 2.2 | 3.1 | 55.8* | -2.6 | 2.6 | ·
COC(=O)c1c(C)n(-c2ccccc2)c2ccc(O)cc12 | -0.376 | -2.3 | 0.3 | -4.7 | 27.1 | 11.0 | · | ·
CC(C)(C)c1ccc(C(=O)NCCOc2ccccc2F)cc1 | · | -7.1 | -8.9 | · | 62.4* | -10.3 | 73.1* | 148.4*
CC(/C=C1\SC(=S)N(CCC(=O)Nc2ccc(O)cc2)C1=O)=C\c1ccccc1 | · | 8.6 | 0.8 | · | 62.0* | 11.8 | 22.6 | ·
COc1cc(Nc2nc(-c3ccccc3)c3cc(C)ccc3n2)cc(OC)c1OC | 1.22 | 3.9 | 4.0 | -27.0 | 56.2* | -2.4 | 23.6 | ·
CCC(/C=C1\Sc2ccc(OC)cc2N1CCO)=C\c1sc2ccc(OC)cc2[n+]1CCO | 2.08 | -4.9 | -3.5 | -21.0 | 72.4* | 22.6 | 21.8 | ·
CCn1cc(C(=O)NCCCN2CCCC(C)C2)c(=O)c2cc(S(=O)(=O)N3CCc4ccccc4C3)ccc21 (stereo unspecified) | -1.84 | 0.8 | -3.5 | -11.7 | 82.5* | -0.6 | 32.8 | ·
O=C(/C=C/c1ccc2ccccc2n1)N1CCN(S(=O)(=O)c2ccccc2F)CC1 | -1.49 | 1.5 | -3.8 | -65.3 | 75.6* | 12.7 | 79.8* | 25.5
CSc1ccc(C2C(C#N)=C(N)Oc3cc4c(cc32)OCO4)cc1 (stereo unspecified) | -0.0896 | -0.3 | -0.2 | 1.0 | 69.5* | 1.2 | 59.5* | 60.3*
CS(=O)(=O)c1ncc(Cl)c(C(=O)Nc2ccc(OC(F)F)cc2)n1 | · | -11.4 | -13.3 | · | 92.1* | -146.9 | 99.7* | 52.4*
CC(=O)c1ccc(NC(=O)COC(=O)CCc2ccc(S(=O)(=O)N3CCOCC3)cc2)cc1 | -0.969 | 0.8 | -3.2 | -5.6 | 18.2 | 1.0 | · | ·
O=C(CNC(=O)c1ccco1)NCc1ccc2c(c1)OCO2 | · | -1.3 | -1.1 | · | 4.0 | -4.6 | · | ·
Cc1ccc(Cn2c(C(CO)Nc3nc(-c4ccc(F)cc4)cs3)nc3ccccc32)cc1 (stereo unspecified) | · | 1.5 | -2.3 | · | 60.3* | -6.8 | 29.1 | ·
O=[N+]([O-])c1cc([N+](=O)[O-])c(Oc2cncc(Cl)c2)cc1NC1CCCCCCC1 | · | -0.6 | 8.2 | · | 74.3* | -0.2 | 39.6 | 83.2*
O=C(Nc1ccc(Cl)c(Cl)c1)Nc1nnc(CSc2ccccc2)s1 | -0.353 | 6.9 | 7.0 | -19.5 | 94.8* | 11.9 | 77.2* | 49.6*
CC1CCc2c(sc3ncn(CCO)c(=O)c23)C1 (stereo unspecified) | 0.352 | 3.3 | 2.1 | -10.2 | -31.3 | -11.9 | · | ·
O=C(NCc1cccnc1)C(=O)Nc1cc2c3c(c1)CC(=O)N3CCC2 | · | 0.7 | -1.5 | · | 13.5 | -5.1 | · | ·
CC(C)(C)C(=O)Nc1ccc(C(=O)COC(=O)c2ccccn2)cc1 | · | 4.0 | 3.3 | · | 12.8 | 16.3 | · | ·
CN(c1cccc(Cl)c1)S(=O)(=O)c1cccc(C(=O)Nc2nc3ccccc3[nH]2)c1 | 1.23 | 11.4 | -0.6 | -10.0 | 81.2* | 4.1 | 36.5 | 58.1*
CC1CCC(NC(=O)COC(=O)CCC(=O)c2ccc(Cl)s2)CC1 (stereo unspecified) | · | -1.4 | -2.8 | · | 21.1 | -3.6 | · | ·
CCc1ccc(OCC(=O)NNCC(=O)Nc2ccc(OC)cc2)cc1 | · | -1.9 | 4.2 | · | 24.6 | -1.0 | · | ·
Cc1ccc(S(=O)(=O)N2CCOCC2)cc1C(=O)NCCN1C(=O)S/C(=C\c2ccccc2Cl)C1=O | -0.00864 | 1.6 | -1.9 | -1.4 | 15.9 | -2.2 | · | ·
CC(C)(CN1CCNCC1)NS(=O)(=O)c1ccc(Cl)cc1 | · | 0.2 | 1.4 | · | 61.0* | 13.8 | 24.6 | ·
Cc1ccc(NC(=O)COC(=O)c2nn(C)c(=O)c3ccccc23)cc1F | · | 0.3 | 1.8 | · | -12.8 | 6.2 | · | ·
COc1ccc(CCN2C(=O)c3[nH]nc(-c4ccccc4O)c3C2c2cccc(Cl)c2)cc1 (stereo unspecified) | 1.55 | 1.5 | 5.6 | -3.1 | 76.1* | 24.4 | 57.1* | 74.4*
SMILES | Dynein transport | UPR CHOP act | UPR XBP1 act | Mdm2 ligase inh | Mdm2 MdmX PPI | B2AR ag | Mdm2 MdmX conf | Full FLuc ctr
O=C(Oc1ccc(-c2csnn2)cc1)C1CC1 | 0.653 | -0.3 | 0.1 | -10.6 | 10.4 | -1.9 | · | ·
OC(CNCCc1ccc(C(F)(F)F)cc1)COC(c1ccccc1)c1ccccc1 (stereo unspecified) | · | 0.1 | -2.3 | · | 87.2* | 20.1 | 42.2* | 56.2*
O=C(Nc1cccc(Cl)c1)c1cccc(Oc2ccc([N+](=O)[O-])cc2Cl)c1 | 0.226 | -2.3 | -2.1 | -0.4 | 60.7* | 5.0 | 11.1 | ·
Oc1ccc(C[C@@H]2CNCCN2CCC23CC4CC(CC(C4)C2)C3)cc1 | · | -0.5 | 7.0 | · | 73.0* | 24.3 | 23.6 | 63.9*
COc1ccccc1C(C)NCC(=O)NC(=O)NCc1ccco1 (stereo unspecified) | · | 1.0 | -3.5 | · | 11.7 | 4.1 | · | ·
CC1CCc2cc(F)cc3c(O)c(C(=O)NCC4CCCO4)c(=O)n1c23 (stereo unspecified) | -0.667 | -2.2 | -1.8 | -7.3 | 70.6* | -8.8 | 44.0* | 21.7
Nc1cc(N)nc(SCC(=O)NC2CCCCCCC2)n1 | · | 0.5 | 2.0 | · | 12.4 | 5.8 | · | ·
CCOC(=O)Nc1sc2c(c1C(N)=O)CCC(C)C2 (stereo unspecified) | -0.586 | -0.6 | 2.0 | 1.2 | -1.5 | -14.1 | · | ·
COc1cc(-c2ccc3oc(-c4ccsc4)cc(=O)c3c2)cc(OC)c1OC | · | 4.1 | 13.1 | · | 72.6* | 11.8 | 9.9 | ·

Assay outcomes: PubChem, several laboratories
